{
  "source": "paper PMC6315297",
  "about": "(AIDS (London, England), 2013)",
  "target": "HLA-A*68:02 (Homo sapiens, UniProt P04439, A269V/D140Y/D185E/E176V/E277Q/E87N/F33Y/G231S/I121R/I166T/I218V/L180W/L300P/L318F/N151K/P208A/P217A/Q86R/R138H/R169H/S129P/T345S/V36M)",
  "assay": "HLA peptide binding assay",
  "summary_of_the_method": "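Recombinant biotinylated HLA-A*68:02 heavy chain diluted to 2 nM in a mix of 30 nM β2m and peptide, folded 48 h at 18°C. Folded complexes detected by AlphaScreen with streptavidin donor beads and acceptor beads carrying the conformation-dependent anti-HLA-I antibody W6/32. Beads at final 5 μg/mL, incubated overnight at 18°C. Plates equilibrated to reader temperature 1 h before reading.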",
  "note": "pKd: −log10 of the molar value. Peptide text beside a SMILES is read from it.",
  "data": [
    {"smiles": "CC(C)[C@H](NC(=O)[C@H](Cc1ccc(O)cc1)NC(=O)[C@H](Cc1ccccc1)NC(=O)[C@@H](NC(=O)[C@@H](N)CCC(=O)O)[C@@H](C)O)C(=O)N[C@@H](CC(=O)O)C(=O)NCC(=O)N[C@@H](C)C(=O)O", "note": "[ETFYVDGA] (H-ETFYVDGA-OH)", "values": [
      {"measurement": "pKd", "value": 8.70}
    ]}
  ]
}
